Our source for the outcome, potentiation and inhibition values is PubChem BioAssay.

Active and inactive are the calls of the source.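 The calls were made as follows, unless noted: active = calcium signal cut by more than 3 SD below the full-agonist control yet still positive, in both repeats and the earlier primary screen; inactive = the rest.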

Sequence of Short transient receptor potential channel 4 (Mus musculus) (Q9QUQ5 whole entry, looked up): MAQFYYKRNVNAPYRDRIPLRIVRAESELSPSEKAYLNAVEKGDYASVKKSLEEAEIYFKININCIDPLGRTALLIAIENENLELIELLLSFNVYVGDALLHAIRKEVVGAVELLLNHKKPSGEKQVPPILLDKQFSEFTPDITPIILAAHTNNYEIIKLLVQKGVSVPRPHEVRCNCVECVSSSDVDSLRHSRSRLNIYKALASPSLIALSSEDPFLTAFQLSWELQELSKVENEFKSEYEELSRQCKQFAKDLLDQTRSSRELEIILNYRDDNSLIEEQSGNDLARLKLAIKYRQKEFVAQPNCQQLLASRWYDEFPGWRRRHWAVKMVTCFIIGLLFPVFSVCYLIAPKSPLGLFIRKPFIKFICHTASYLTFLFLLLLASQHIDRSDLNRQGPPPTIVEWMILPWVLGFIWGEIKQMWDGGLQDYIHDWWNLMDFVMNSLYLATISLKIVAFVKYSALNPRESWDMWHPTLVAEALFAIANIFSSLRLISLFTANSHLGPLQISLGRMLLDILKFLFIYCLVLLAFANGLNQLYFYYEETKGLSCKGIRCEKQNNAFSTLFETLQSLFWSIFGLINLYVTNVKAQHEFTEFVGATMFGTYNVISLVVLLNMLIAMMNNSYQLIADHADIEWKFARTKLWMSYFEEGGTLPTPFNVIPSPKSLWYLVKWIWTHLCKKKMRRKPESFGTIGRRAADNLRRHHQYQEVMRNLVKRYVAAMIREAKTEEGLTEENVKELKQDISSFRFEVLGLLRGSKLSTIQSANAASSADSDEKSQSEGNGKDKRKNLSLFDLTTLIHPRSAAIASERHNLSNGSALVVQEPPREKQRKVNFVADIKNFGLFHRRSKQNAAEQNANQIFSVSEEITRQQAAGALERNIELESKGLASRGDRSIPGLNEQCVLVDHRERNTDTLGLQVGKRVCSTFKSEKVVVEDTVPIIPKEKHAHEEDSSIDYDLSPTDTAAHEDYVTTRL

The test system of the first assay is TRPC4 beta (transient receptor potential cation channel C4), mouse. Description: potentiation of DAMGO EC20 TRPC4 response – cell-based, Fluo-4, HEK293 TRPC4beta/mu-opioid, confirmation (AID 2555;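 active = primary screen hit whose calcium fluorescence ratio, in both repeats, exceeds the weak agonist control mean by 3 SD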). To be noted: DAMGO EC20, Fluo-4 calcium flux, at 10 µM; active compounds read high.
`Cc1sc2ncnc(NC3CCN(Cc4ccccc4)CC3)c2c1C`: the result was inactive. As to `CCCCN(CC)CCNC(=O)c1cc2c(C)nc3ccccc3c2o1`, the outcome was inactive.

`O=C(NCCc1ccccn1)c1ccc(OC2CCN(CCc3ccccc3)CC2)cc1`: the outcome was inactive. Same read-out and setting: in the case of `Cc1ccccc1NC(=S)NCCc1ccccn1` it was “inactive”; in that of `NCCCn1c(C(=O)c2cc(Cl)c(N)c(Cl)c2)c2ccccc2[n+]1[O-]`, “inactive”. Still for that read-out and setting: the same measure for `COc1ccc(-c2nn(-c3ccccc3)cc2CNCc2cccnc2)c(F)c1`: “inactive”. Same read-out and setting: in the case of `Cc1onc(-c2ccccc2)c1C(=O)NC(=S)NNC(=O)c1ccco1` it was “inactive”; in that of `COc1ccc(C(CNC(=O)c2ccc(S(=O)(=O)N(C)C)cc2)N(C)C)cc1` (centres undefined), “inactive”.

Consider `CCN1C(=O)c2cccc3c(S(=O)(=O)Nc4ccccc4OC)ccc1c23`, for which the result was inactive.

As for `CCOC(=O)C1CCCN(C(c2ccccn2)c2c(C)[nH]c3ccccc23)C1` (centres undefined), the outcome was inactive.

As for `COC(=O)c1ccccc1N=Nc1c(N)[nH][nH]c1=O`, the potentiation was 54% (active). As for `COc1ccc(C(CNCC(=O)Nc2ccccc2F)N(C)C)cc1` (centres undefined), the result was inactive. On the same count and under the same terms, the same measure for `CCOC(=O)C1(CCOc2ccccc2)CCN(Cc2cnc(C)s2)CC1`: “inactive”; for `O=C(c1sc2ccccc2c1Cl)N(Cc1ccco1)C1CCS(=O)(=O)C1` (centres undefined): “inactive”. In the case of `CCCCN(C)CCCNC(=O)CN1N=C(c2ccc(Cl)cc2)CCC1=O`, the result was inactive. Consider `CN(C)CCCN(C(=O)c1ccc(C(=O)c2ccccc2)cc1)c1nc2ccc(F)cc2s1`, for which the outcome was inactive. On the same count and under the same terms, in the case of `CN(CCc1nc2ccc(Cl)cc2[nH]1)Cc1nc(CC2CC2)no1` it was “inactive”; in that of `Fc1ccc(C(c2nnnn2Cc2cccs2)N2CCN(C3CCCCC3)CC2)cc1` (centres undefined), “inactive”. For `COc1ccc(C2Nc3ccccc3C(=O)N2Cc2ccco2)cc1COc1ccc(NC(C)=O)cc1` (centres undefined), the result was inactive. With `O=C(NCCCN1CCN(CCCNC(=O)c2ccc3c(c2)OCO3)CC1)c1ccc2c(c1)OCO2`, the result was inactive.

The next assay has as its target Short transient receptor potential channel 4 (Mus musculus) (UniProt Q9QUQ5). Description: blockers of DAMGO-evoked TRPC4 calcium flux – cell-based, Fluo4, HEK293 TRPC4beta/mu-opioid, confirmation (AID 2636). To be noted: at 10 µM; active compounds read high. Summed up:
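Test system – HEK293 cells stably co-expressing mouse TRPC4beta and mu-opioid receptor · Reagent – DAMGO agonist, submaximal followed by maximal addition · Technique – Fluo4 calcium flux fluorescence, kinetic read · Control set – no-compound wells and DAMGO maximal-stimulus wells · Doses – single final compound concentration of 10 µM · Timing – compound pre-incubation 110 s before DAMGO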
(In general: A change in cytosolic calcium serves as a functional read-out for many receptors and channels.)
For the compound `Fc1ccc(-c2nnc(CN3CCN(c4ncc(C(F)(F)F)cc4Cl)CC3)o2)cc1`, the outcome was inactive. Same read-out and setting: in the case of `CCN1CCN(c2ccc(S(=O)(=O)N3CCCCC3)cc2NC(=O)COc2ccccc2)CC1` it was “inactive”; in that of `CC1CC(C)CN(CCCNC(=O)c2nn(C)c3c2CS(=O)(=O)c2ccccc2-3)C1` (centres undefined), “inactive”. The same measure, in the same setting: the same measure for `Cc1ccc(/C=N\NC(=O)C2COc3cc4ccccc4cc3O2)o1` (centres undefined): “inactive”; for `Cc1cccc(C)c1OCC(O)CN` (centres undefined): “inactive”.

As to `CCn1cc(CN2CCCC(C(=O)Nc3ccc(-c4nc5ccccc5[nH]4)cc3)C2)c(C)n1` (centres undefined), the outcome was inactive. Still for that read-out and setting: in the case of `CC(C)(C)c1cc(Cl)ccc1OCCn1ccnc1` it was “inactive”; in that of `CC(C)c1ccc(NC(=S)N(C)CCc2ccccn2)cc1`, “inactive”; in that of `CCCC(=O)NC(C)C(c1cccs1)N1CCN(c2ccccc2)CC1` (centres undefined), “inactive”. The same measure, in the same setting: the same measure for `Cc1ccc2oc(=O)c3cnn(CC(=O)NC4CCN(Cc5ccccc5)CC4)c3c2c1`: “inactive”; for `O=C(CCc1ccccc1)NNC(=S)NC(=O)c1ccc(Cl)cc1`: “inactive”.

As for `C=CCn1c(CCNC(=O)c2ccco2)nc2ccccc21`, the result was inactive. The same measure, in the same setting: the same measure for `Cc1sc2nc(CSc3ccccc3)nc(NCCN(C)C)c2c1C`: “inactive”; for `O=C(CNS(=O)(=O)c1ccc2ccccc2c1)NCCc1ccccn1`: “inactive”; for `COc1ccc(-c2cc(C#N)nc(N3CCNCC3)n2)cc1`: “inactive”. With `Cc1ccc(C)c(OCCCCn2ccnc2)c1`, the outcome was inactive. On the same count and under the same terms, in the case of `CCCN(CCC)CCNC(=S)Nc1ccc2nc3n(c(=O)c2c1)CCCCC3` it was “inactive”.

Regarding `Cc1cccc(NC(=S)NCC(c2cccnc2)N(C)C)c1` (centres undefined), the result was inactive.

Consider `COc1ccc(/C=C/CN2CCCC(C(=O)c3ccc(OC)c(F)c3)C2)cc1` (centres undefined), for which the outcome was inactive. As to `Cc1sc2ncnc(NC3CCN(Cc4ccccc4)CC3)c2c1C`, the result was inactive. Same read-out and setting: the same measure for `CCCCN(CC)CCNC(=O)c1cc2c(C)nc3ccccc3c2o1`: “inactive”. For `O=C(NCCc1ccccn1)c1ccc(OC2CCN(CCc3ccccc3)CC2)cc1`, the result was inactive. Same read-out and setting: in the case of `Cc1ccccc1NC(=S)NCCc1ccccn1` it was “inactive”. Broadly, the inhibition is the relative decrease from the control value, in per cent. For the compound `NCCCn1c(C(=O)c2cc(Cl)c(N)c(Cl)c2)c2ccccc2[n+]1[O-]`, the inhibition was 83% (active).

Turning to `COc1ccc(-c2nn(-c3ccccc3)cc2CNCc2cccnc2)c(F)c1`, the result was inactive. Regarding `Cc1onc(-c2ccccc2)c1C(=O)NC(=S)NNC(=O)c1ccco1`, the result was inactive. The same measure, in the same setting: the same measure for `COc1ccc(C(CNC(=O)c2ccc(S(=O)(=O)N(C)C)cc2)N(C)C)cc1` (centres undefined): “inactive”; for `CCN1C(=O)c2cccc3c(S(=O)(=O)Nc4ccccc4OC)ccc1c23`: “inactive”; for `CCOC(=O)C1CCCN(C(c2ccccn2)c2c(C)[nH]c3ccccc23)C1` (centres undefined): “inactive”.

For the compound `COC(=O)c1ccccc1N=Nc1c(N)[nH][nH]c1=O`, the result was inactive. Regarding `COc1ccc(C(CNCC(=O)Nc2ccccc2F)N(C)C)cc1` (centres undefined), the outcome was inactive. The same measure, in the same setting: in the case of `CCOC(=O)C1(CCOc2ccccc2)CCN(Cc2cnc(C)s2)CC1` it was “inactive”; in that of `O=C(c1sc2ccccc2c1Cl)N(Cc1ccco1)C1CCS(=O)(=O)C1` (centres undefined), “inactive”. Still for that read-out and setting: in the case of `CCCCN(C)CCCNC(=O)CN1N=C(c2ccc(Cl)cc2)CCC1=O` it was “inactive”. The same measure, in the same setting: the same measure for `CN(C)CCCN(C(=O)c1ccc(C(=O)c2ccccc2)cc1)c1nc2ccc(F)cc2s1`: “inactive”; for `CN(CCc1nc2ccc(Cl)cc2[nH]1)Cc1nc(CC2CC2)no1`: “inactive”; for `Fc1ccc(C(c2nnnn2Cc2cccs2)N2CCN(C3CCCCC3)CC2)cc1` (centres undefined): “inactive”. With `COc1ccc(C2Nc3ccccc3C(=O)N2Cc2ccco2)cc1COc1ccc(NC(C)=O)cc1` (centres undefined), the result was inactive. As to `O=C(NCCCN1CCN(CCCNC(=O)c2ccc3c(c2)OCO3)CC1)c1ccc2c(c1)OCO2`, the outcome was inactive.
